Assay outcomes from PubChem.
Hits are enriched below; roughly 3.9% of the tested compounds scored in any of these assays.
NF-kB neuron act – activators of NF-kB expression in neurons, primary screen, cell-based, HTS. human neuronal cells, NF-kB reporter expression; stronger effect = higher value. fold change at 12.5 µM. actives 1.6% (n = 190,000). AID 1239, 2008; in the data active = fold change above about 3.3
Rad51 HR inh – human RAD51 strand exchange inhibitors, primary screen, biochemical, fluorescence. inhibition, % at 10 µM. DNA repair protein RAD51 homolog 1 (Homo sapiens), Q06609. hRad51 DNA strand exchange, fluorescence dequenching. AID 1385, 2008. actives 0.085% (n = 200,000);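 active = inhibition above 40% at the single screening dose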;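 also: 0% = DMSO control wells and 100% = blanks with heterologous ssDNA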
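Assay system: Human Rad51 nucleoprotein filaments preassembled on unlabelled ssDNA | Reagent: Donor/quencher-labelled 47-bp dsDNA substrate | Doses: One concentration, 10 µM final | Times: 37 °C 15-min filament assembly, 30-min compound preincubation, 15-min exchange | Technique: Fluorescein emission 520 nm, excitation 485 nm | Benchmarks: Plate control and blank wells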
FLuc inhib CS – firefly luciferase enzyme inhibitors, primary screen, artefact control for luciferase-based inhibitor screens, biochemical, luminescence, ATPLite | 10 min | inhibition, % at 10 µM | actives 1.5% (n = 200,000);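 active = inhibition above about 50% when tested at 10 µM, limit read from the data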
Target sequence (P08659 whole entry, looked up): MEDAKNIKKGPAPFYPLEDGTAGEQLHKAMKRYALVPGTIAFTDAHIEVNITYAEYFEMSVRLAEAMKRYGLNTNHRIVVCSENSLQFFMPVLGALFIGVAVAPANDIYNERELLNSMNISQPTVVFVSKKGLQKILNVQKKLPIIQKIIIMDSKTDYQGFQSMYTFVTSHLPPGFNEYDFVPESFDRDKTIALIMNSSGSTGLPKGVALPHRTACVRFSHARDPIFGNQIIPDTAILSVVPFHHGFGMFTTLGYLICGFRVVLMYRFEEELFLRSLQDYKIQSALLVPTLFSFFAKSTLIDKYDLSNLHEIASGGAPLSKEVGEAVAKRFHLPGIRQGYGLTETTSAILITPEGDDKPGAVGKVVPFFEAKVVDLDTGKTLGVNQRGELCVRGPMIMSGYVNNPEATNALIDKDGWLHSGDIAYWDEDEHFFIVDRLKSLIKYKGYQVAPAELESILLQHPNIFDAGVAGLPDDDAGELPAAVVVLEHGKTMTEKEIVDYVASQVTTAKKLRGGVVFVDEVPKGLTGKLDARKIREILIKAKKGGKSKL
STAT1 act – STAT1 signaling activators, primary screen, cell-based, HTS, luciferase reporter. NIH 3T3 STAT1-luciferase reporter, IFN-gamma, luminescence; 100% = IFN-gamma alone, no compound. activation (% of control), % at 5.5 µM. actives 2.6% (n = 200,000);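 active = activation above the screen-wide mean activation plus 3 SD, cut at about 130% in these data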;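 also: raw ratio to IFN-gamma control signal so 100% means no change and 0% no light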
APP 5'UTR act – activators of APP 5'UTR luciferase reporter, primary screen, SH-SY5Y cells; activation, % at 2 µM; SH-SY5Y APP 5'UTR luciferase reporter, luminescence; zero percent = DMSO vehicle wells; actives 1% (n = 190,000); AID 1276, 2008;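 active = activation above a set limit, based on mean plus 3 SD of controls, cut at about 140% in these data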
FLuc stim CS – FLuc activators, initial screening, artefact control for FLuc-dependent activation tests, biochemical, ATPlite luminescence; Luciferin 4-monooxygenase (Photinus pyralis), P08659; ATPlite luciferase biochemical, 10 min; 0 = ATP-free wells, 1 = DMSO control; activation factor at 10 µM; 200,000 tested, under 10 active; AID 1027, 2008;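 active = luciferase activation factor, scaled between plate controls, of at least 2 with compound at 10 µM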
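Assay system: Luciferase/luciferin reagent mix; Medium: PBS as buffer for the ATP substrate; Dosing: test compounds dosed from 2 mM stocks in 100% DMSO; Times: 10 min, room temperature; Signal: luminescence from luciferase reaction; Read-out: luciferase activation; Controls: No-ATP low control, compound-free enzyme-plus-ATP high control.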
An asterisk follows results filed as active; nt = no result given.

SMILES	NF-kB neuron act	Rad51 HR inh	FLuc inhib CS	STAT1 act	APP 5'UTR act	FLuc stim CS
C/C(=N\Nc1ccc(C(F)(F)F)cn1)c1ccncc1	1.82	9.2	-1.0	134.3*	30.2	1
Nc1c(-c2ccccc2)cnn1-c1cccc(C(F)(F)F)c1	2.76	1.5	19.8	142.8*	94.7	0.8
CC(=O)c1ccc(NC(=S)NNC(=O)c2ccncc2)cc1	1.28	-12.5	8.9	112.8	-10.2	0.9
COc1cc2c(cc1OC)C(c1ccc(-c3ccccc3Cl)o1)=NCC2	0.6	2.3	61.5*	88.9	25.6	0.4
COC(=O)c1cccnc1-n1c(=O)c2cccnc2n(Cc2cccc(C(F)(F)F)c2)c1=O	1.04	6.6	-7.9	102.7	1.2	1.1
Cc1ccc(C#CC[N+]2(C)CCCCC2)cc1	nt	9.4	nt	nt	nt	nt
COc1ccc2nc(NC(=O)c3cc(C)oc3C)sc2c1	2.46	-6.7	49.2	139.2*	144.9*	0.5
Oc1ccc(NCc2cccc(OCc3ccc(F)cc3)c2)cc1	1.42	9.2	-3.5	129.1*	-2.7	1
CN(C)S(=O)(=O)c1ccc(C(=O)Nc2nnc(SCc3ccccc3)s2)cc1	1.04	2.7	-1.1	92.7	-5.5	1
O=c1c2ccccc2nnn1CSc1nnc2sc3ccccc3n12	2.83	nt	57.7*	122.8	89.5	0.4
CCOCC(=O)Nc1nc2ccc(C)cc2s1	3.44*	-0.6	22.8	123.8	95.7	0.8
CCn1nc(C(=O)OCC(=O)c2cc(C)n(Cc3cccs3)c2C)c2ccccc2c1=O	1.11	-4.2	57.5*	115.6	-3.4	0.4
O=C(/C=C/Nc1cccc(O)c1)c1ccccc1	6.29*	-2.7	94.7*	95.0	183.5*	0.1
C/C(=C\c1ccccc1)C(=O)NCCCn1ccnc1	1.06	-2.5	-5.2	99.8	19.1	1.1
Cc1cc2ncc(-c3ccc(Cl)cc3)c(N)n2n1	1.24	7.8	57.7*	129.0*	45.5	0.4
Cc1ccccc1OCC(=O)N1N=C(c2cccnc2)CC1(O)C(F)(F)F (stereo not drawn)	1	nt	-4.8	99.7	-15.2	1
O=c1[nH]c(SCc2cccc(Cl)c2)nc2ccccc12	1.09	3.9	-4.8	103.6	-9.6	1
CN(C)C(CNC(=O)c1ccc(S(=O)(=O)N(C)C)cc1)Cc1ccccc1 (stereo not drawn)	1.18	-0.9	-2.8	89.2	14.4	1
Cc1ccc(-c2cc(C(=O)NCCN3CCOCC3)no2)cc1	1.07	6.3	2.0	99.8	21.9	1
CCOC(=O)C/C(C)=N/NC(=O)Nc1ccccc1	1.13	nt	-1.5	131.4*	24.9	1
CC(Sc1nc2ccccc2[nH]1)C(=O)O (stereo not drawn)	0.94	4.2	-2.5	98.5	0.4	1
CC(=O)NC1=NN(C(C)=O)C(c2ccc(F)cc2)S1 (stereo not drawn)	1.32	4.8	-1.8	106.7	19.1	1
O=C(Nc1cnc2ccccc2c1)c1ccncc1	3.48*	4.1	9.5	129.5*	132.6	0.9
CC(C)CC1c2[nH]c3ccccc3c2CCN1C(=O)c1cnccn1 (stereo not drawn)	2.98	nt	-3.8	146.0*	90.2	1
O=[N+]([O-])c1ccc(-c2cn(-c3ccccc3)c(=S)[nH]2)cc1	1.09	1.8	-2.9	130.9*	39.9	1
SMILES	NF-kB neuron act	Rad51 HR inh	FLuc inhib CS	STAT1 act	APP 5'UTR act	FLuc stim CS
C=CCSc1n[nH]c(-c2ccc(OCCC)cc2)n1	3.84*	3.4	13.0	149.8*	103.4	0.9
CCOC(=O)Nc1nc2ccccc2s1	3.47*	-0.8	15.2	126.8	55.9	0.8
Cc1nc(SCC(=O)c2ccc(F)c(F)c2)[nH]c(=O)c1Oc1ccc(F)cc1	nt	-13.0	nt	nt	nt	nt
Clc1ccc(-c2nc3nc4ccccc4nc3n2Cc2ccco2)cc1	3.74*	-3.4	11.4	127.4	50.8	0.9
O=C(N/N=C\c1ccccn1)c1ccccc1O	1.13	3.4	69.0*	106.8	-16.0	0.3
CCOc1ncccc1C(=O)N1CCN(c2cccc(C)c2C)CC1	3.9*	2.0	-5.1	96.9	-95.1	1.1
Cc1ccc(N2C(=O)c3ccccc3C2C(=O)c2ccc(C)c(C)c2O)cc1 (stereo not drawn)	nt	-9.4	nt	nt	nt	nt
O=C(CC1CCCC1)Nc1nc2ccccc2[nH]1	2.33	0.4	20.7	144.0*	91.3	0.8
CCC(=O)Nc1ccc(NC(=O)c2ccco2)cc1	1.88	-9.5	38.3	130.6*	39.6	0.6
Cc1nc2nc(-c3ccccc3)[nH]n2c(=O)c1C	1.41	-0.4	12.9	106.2	3.6	0.9
Cc1nc2scc(-c3ccco3)c2c(=O)n1/N=C/N(C)C	1.07	-22.6	-8.6	97.5	4.6	1.1
CCOC(=O)c1cc(C(C)=O)c(=O)[nH]c1C	1.13	-10.7	-2.6	104.1	222.2*	1
O=C(CSc1nc2ccccc2[nH]1)N1CCN(c2ccccc2)CC1	0.91	2.3	-1.2	103.6	10.3	1
NC(=O)Nc1ccc2c(c1)OCCO2	1.8	-7.2	1.4	106.1	nt	1
O=C(CC(SCCO)c1ccc2c(c1)OCO2)c1cccs1 (stereo not drawn)	3.19	0.3	2.0	131.5*	69.5	1
Cc1c(C#N)c(O)n(CCO)c(=O)c1N=Nc1ccc(S(N)(=O)=O)cc1	1	-7.8	-3.5	95.4	13.8	1
Oc1ccc(NCc2cccc(OCc3ccccc3)c2)cc1	1.4	nt	-1.6	115.8	-1.2	1
N/C(=N\OC(=O)c1ccc2ccccc2c1)c1ccncc1	1.16	-6.3	42.5	147.8*	149.2*	0.6
CCC1(C)Nc2ccccc2C(=O)N1O (stereo not drawn)	1.34	40.7*	-7.7	104.1	4.5	1.1
CCOC(=O)CSc1nc2cc(OCC)ccc2cc1C#N	2.24	-7.0	-3.0	123.8	168.3*	1
COc1ccc(C(=O)Nn2c(SCC(=O)c3ccc(Cl)cc3)nc3ccccc3c2=O)cc1	0.78	-2.7	10.3	85.6	132.3	0.9
Cc1ccc(SCc2nc3ccccc3[nH]2)cc1	2.18	-0.2	53.7*	111.1	122.0	0.5
Cc1oncc1-c1csc(-c2ccccc2)n1	2.33	-6.0	5.1	137.1*	55.7	0.9
COC(=O)c1oc2ccc(Cl)cc2c1N	1.76	-2.2	14.2	108.3	25.4	0.9
CCn1cc(Cl)c(C(=O)Nc2cccc(C(F)(F)F)c2)n1	1.52	5.7	1.3	103.2	-3.3	1
O=C(CSc1nc2ccccc2o1)Nc1ccc(N2CCOCC2)c(Cl)c1	1.28	-8.1	-2.7	94.0	193.7*	1
Cc1cccc(/C(N)=N/OC(=O)c2cccs2)c1	5.95*	0.8	90.3*	139.9*	236.9*	0.1
